S1P4 antagonist: S1P4 receptor antagonists, primary screen, cell-based | Sphingosine 1-phosphate receptor 4 (Homo sapiens), O95977 | S1P4-expressing cells, antagonist mode, reporter read-out | inhibition, % at 4.98 µM | 220,000 compounds, 0.26% hits; in the data active = inhibition above about 29%;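 also: 0% = wells stimulated with agonist and 100% = vehicle wells without agonist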
S1P4 ag: S1P4 receptor agonists, primary screen, cell-based | 220,000 compounds, 0.35% hits | S1P4-expressing cell line, agonist reporter assay | activation, % at 4.98 µM | AID 1509, 2009; in the data active = activation above about 11%;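 also: 0% = DMSO vehicle and 100% = reference agonist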
NPY1 pot ag: NPY-Y1 receptor potentiators or agonists, primary screen, cell-based | Neuropeptide Y receptor type 1 (Homo sapiens), P25929 | NPY-Y1 expressing cells, potentiator/agonist activation | activation, % at 3.6 µM | 220,000 compounds, 0.37% hits | AID 1304, 2008; in the data active = activation above about 33%, passing the limit was not always enough;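 also: cells stimulated with NPY at EC10 then isoproterenol at EC100; 0% = low agonist plus stimulus and 100% = saturating agonist plus stimulus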
Target sequence (P25929 whole entry, looked up): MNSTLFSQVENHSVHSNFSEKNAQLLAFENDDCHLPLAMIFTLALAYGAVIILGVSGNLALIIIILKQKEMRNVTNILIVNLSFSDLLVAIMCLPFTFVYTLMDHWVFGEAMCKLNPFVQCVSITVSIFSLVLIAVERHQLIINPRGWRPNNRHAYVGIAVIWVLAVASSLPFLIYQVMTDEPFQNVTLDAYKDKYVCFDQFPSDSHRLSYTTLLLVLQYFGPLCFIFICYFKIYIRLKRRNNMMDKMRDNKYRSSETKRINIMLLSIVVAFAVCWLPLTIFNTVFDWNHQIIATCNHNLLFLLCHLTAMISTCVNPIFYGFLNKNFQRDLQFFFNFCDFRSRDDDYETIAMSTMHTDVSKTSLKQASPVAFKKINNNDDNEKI
NPY-Y2 antag: NPY-Y2 receptor antagonists, primary screen, cell-based; 140,000 compounds, 0.99% hits; NPY-Y2 expressing cells, antagonist mode; inhibition, % at 2.7 µM; Neuropeptide Y receptor type 2 (Homo sapiens), P49146; in the data active = inhibition above about 17%;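 also: 0% = vehicle with agonist challenge and 100% = reference antagonist with challenge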
NPY-Y2 PAM-ag: NPY-Y2 potentiators or agonists, primary screen, cell-based; AID 1359, 2008; Neuropeptide Y receptor type 2 (Homo sapiens), P49146; 220,000 compounds, 0.45% hits; cells expressing NPY-Y2, potentiator/agonist read-out; activation, % at 3.6 µM; in the data active = activation above about 27%;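 also: cells stimulated with NPY near EC25 plus isoproterenol at EC100; 0% = vehicle plus submaximal agonist and 100% = vehicle plus saturating agonist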
NPY Y1 blocker: NPY-Y1 receptor antagonists, primary screen, cell-based; Neuropeptide Y receptor type 1 (Homo sapiens), P25929; HEK293-CNG Y1 cells, membrane potential fluorescence; NPY at EC95, then isoproterenol; inhibition, % at 3.6 µM; 200,000 compounds, 1% hits;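 active = inhibition above the campaign mean inhibition of all tested compounds plus 3 SD, cut at about 20% in these data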;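 also: 0% = DMSO wells given NPY plus isoproterenol and 100% = isoproterenol alone without NPY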
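Material: HEK293 Y1/CNG channel cell line | Also added: NPY (25 nM), isoproterenol (1 µM), Ro 20-1724 (25 µM) | Compound: One concentration, 3.6 µM, in 0.4% DMSO | Schedule: 3 h dye uptake, 1 h room-temperature compound, 45 min post-isoproterenol | Signal: Membrane-potential fluorescent dye readout | Read-out: % inhibition of NPY effect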
NPY1 antag ctr: NPY-Y1 receptor antagonists, selectivity check, counter-screen for NPY-Y2 antagonist project, cell-based. inhibition, % at 3.6 µM. AID 1256, 2008. cell-based NPY-Y1 antagonism counterscreen. shares compounds with NPY-Y2 antag. 710 compounds, 19% hits; in the data active = inhibition above about 20%;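 also: cells challenged with NPY then isoproterenol with cAMP sensed through a CNG channel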
NPY-Y2 ant conf: NPY-Y2 receptor antagonists, retest of hits, confirmation, HEK293-CNG cells, membrane potential fluorescence, triplicate; shares compounds with NPY-Y2 antag; HEK293 NPY-Y2 CNG channel; inhibition, % at 2.8 µM; 710 compounds, 32% hits; AID 1257, 2008;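 active = mean inhibition of triplicate wells above the hit cutoff set in the primary screen, cut at about 17% in these data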;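 also: 0% = DMSO with NPY challenge and 100% = BIIE0246 high control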
* hit, by the source's call; x = no result shown. Most compounds without a hit are left out; they make up all but 2.4% or so of the library.

SMILES	S1P4 antagonist	S1P4 ag	NPY1 pot ag	NPY-Y2 antag	NPY-Y2 PAM-ag	NPY Y1 blocker	others
Cc1cccc(C)c1NC(=O)CCCSc1nnc(-c2ccc(Cl)cc2)n1-c1ccccc1	-24	-1	-9	18*	1	2	NPY1 antag ctr=3;NPY-Y2 ant conf=12
O=C(Nc1cccc(-c2nc3ncccc3o2)c1)c1cc2ccccc2o1	-1	0	-10	9	-9	5
COc1ccc(NC(=O)C(Sc2nnc(-c3ccncc3)n2-c2ccccc2C)c2ccccc2)cc1Cl (configuration not stated)	-8	-1	12	2	-3	5
Cc1cc(OCC(O)CN2CCN(C)CC2)ccc1C(C)C (configuration not stated)	1	1	-20	0	2	5
COC(=O)c1ccc(C(C(=O)NC2CCCCC2)N(Cc2ccc(F)cc2)C(=O)Cc2cccs2)cc1 (configuration not stated)	0	-2	-8	19*	-12	-4	NPY1 antag ctr=7;NPY-Y2 ant conf=9
O=C(COc1ccccc1)Nc1cc(C(F)(F)F)ccc1N1CCCC1	-20	-2	-13	20*	-24	20	NPY1 antag ctr=27*;NPY-Y2 ant conf=15
CCCCOc1ccccc1NC(=O)Cn1c(-c2nonc2N)nc2ccccc21	-12	0	-7	51*	-1	7	NPY1 antag ctr=50*;NPY-Y2 ant conf=93*
O=C(O)CSc1nnc(-c2ccc3c(c2)OCO3)o1	-24	1	-32	31*	-22	14	NPY1 antag ctr=18;NPY-Y2 ant conf=18*
CCOc1ccc(-n2cc(C(=O)Nc3cccc(Cl)c3)c3cc(OC)c(OC)cc3c2=O)cc1	-2	1	-62	18*	-30	13	NPY1 antag ctr=12;NPY-Y2 ant conf=20*
Cc1nn(Cc2ccccc2Cl)c(C)c1C(=O)NCCN1C(=O)S/C(=C\c2ccccc2)C1=O	-11	0	7	22*	8	-1	NPY1 antag ctr=4;NPY-Y2 ant conf=4
NC(=O)c1ccc(NC(=O)c2cccc3c2OCCCO3)cc1	6	0	-10	x	3	x
O=C(N/C(=C\c1ccc(Br)cc1)C(=O)N1CCCC1)c1cccs1	6	-1	-3	x	-7	-2
Cc1cccc(NC(=O)CSc2nc3ccccc3o2)c1	-6	-2	-28	22*	-12	11	NPY1 antag ctr=8;NPY-Y2 ant conf=8
Cc1ccc(S(=O)(=O)NC(=O)CSc2nc3ccccc3s2)cc1	-4	0	-21	20*	-25	13	NPY1 antag ctr=12;NPY-Y2 ant conf=14
Cc1ccc(C(C)C)c(OCC(O)CN2CCN(CCO)CC2)c1 (configuration not stated)	-12	0	101*	4	81*	-11
COc1ccc(-c2noc(CSc3nc(-c4ccccc4)cc(=O)[nH]3)n2)cc1	10	-1	6	25*	-4	6	NPY1 antag ctr=3;NPY-Y2 ant conf=1
Cc1nnc(N/N=C/c2ccccc2O)n1N	-3	2	-17	x	-4	0
CC(/C=N/NC(=O)c1sc(N)nc1C)=C\c1ccccc1	-13	0	12	x	-3	-4
CC(=O)c1ccc(-c2nnc(CCC(=O)N(C)Cc3c(C)nc4ccccn34)o2)s1	-4	2	20	x	-5	1
Cc1cccc(OCCCSc2nc3ccc(C)cc3[nH]2)c1	-17	-1	-35	17*	-31	16	NPY1 antag ctr=12;NPY-Y2 ant conf=17
Clc1ccc(-c2noc(CN3CCCC3)n2)cc1	-6	2	11	4	-10	7
CCCCOc1ccc(CSCCN=C(N)N)cc1	8	-1	-1	x	-16	-2
O=C(Nc1ccc2c(c1)OCO2)c1cc(-c2cccnc2)nc2ccccc12	2	-1	-14	x	-17	7
COc1ccc(-c2csc(N(CCCN3CCOCC3)C(=O)c3ccco3)n2)cc1	2	3	-40	18*	-8	16	NPY1 antag ctr=12;NPY-Y2 ant conf=13
NNc1cc(C(=O)O)ccc1Cl	-11	0	20	x	11	x
SMILES	S1P4 antagonist	S1P4 ag	NPY1 pot ag	NPY-Y2 antag	NPY-Y2 PAM-ag	NPY Y1 blocker	others
O=C(NC(=S)N1CCCCC1)c1csc([N+](=O)[O-])c1	8	0	11	x	-5	x
CN1C(=S)SC2CS(=O)(=O)CC21 (configuration not stated)	0	0	-6	x	-17	x
COc1ccc(C=O)cc1Cn1ccnc1C	-2	-1	2	x	-10	-3
N#CCSc1nc2c(sc(=S)n2Cc2ccco2)c(=O)n1-c1ccc(F)cc1	1	1	-44	20*	-22	24*
N#C/C(=C\c1ccco1)C(=O)NCc1ccccc1	-20	1	1	x	-8	0
S=c1[nH]nc(-c2ccccn2)n1/N=C/c1c(Cl)cccc1Cl	-8	1	-11	x	-3	x
CNC(=O)c1sc(-c2ccccc2)nc1C	-19	-2	12	-1	-2	-6
O=c1c2ccccc2nc(/C=C/c2cccc([N+](=O)[O-])c2)n1CCO	-16	1	-20	2	5	-6
CC(=O)c1c(C)nc2sc3c(=N)n(N)cnc3c2c1-c1ccc(Cl)cc1	-11	-2	-37	12	-4	15
COc1ccc(C2CC(c3ccccc3OC(C)=O)=NN2C(C)=O)cc1 (configuration not stated)	-2	2	20	x	-1	x
CCC(=O)Nc1nonc1-c1nc2ccccc2n1Cc1cccc2ccccc12	-9	-2	-108	18*	-57	19	NPY1 antag ctr=26*;NPY-Y2 ant conf=41*
O=C(O)C1CC=CCC1C(=O)Nc1cccc(Cl)c1 (configuration not stated)	-5	1	-18	6	-4	1
O=c1cc(/C=C/c2ccccc2)oc2ccccc12	-1	0	-18	4	4	4
NNC(=O)Cn1c(-c2nonc2N)nc2ccccc21	-10	3	-19	x	-10	-1
O=C(NC1CCCCC1)C(c1ccc2ncccc2c1)N(Cc1ccc(F)cc1)C(=O)c1cccs1 (configuration not stated)	2	-1	-33	31*	-12	19	NPY1 antag ctr=12;NPY-Y2 ant conf=9
